Data from ChEMBL document CHEMBL3396953, “Design, synthesis and biological evaluation of a class of bioisosteric oximes of the novel dual peroxisome proliferator-activated receptor α/γ ligand LT175” (Eur J Med Chem, 2015).
pEC50: −log10 of the molar value. Active and inactive are the calls of the source. The calls are words filed in the database; no cut-off is given here.

Legend:
Format in all cases: cell-based
[1] = biological target: T1, Peroxisome proliferator-activated receptor alpha (Homo sapiens) (UniProt Q07869); experiment: Agonist activity at GAL4-DNA binding domain fused human PPARalpha ligand binding domain expressed in human HepG2 cells assessed as receptor transactivation incubated for 20 hrs by luciferase reporter gene assay relative to Wy-14,643
T1 sequence (whole entry): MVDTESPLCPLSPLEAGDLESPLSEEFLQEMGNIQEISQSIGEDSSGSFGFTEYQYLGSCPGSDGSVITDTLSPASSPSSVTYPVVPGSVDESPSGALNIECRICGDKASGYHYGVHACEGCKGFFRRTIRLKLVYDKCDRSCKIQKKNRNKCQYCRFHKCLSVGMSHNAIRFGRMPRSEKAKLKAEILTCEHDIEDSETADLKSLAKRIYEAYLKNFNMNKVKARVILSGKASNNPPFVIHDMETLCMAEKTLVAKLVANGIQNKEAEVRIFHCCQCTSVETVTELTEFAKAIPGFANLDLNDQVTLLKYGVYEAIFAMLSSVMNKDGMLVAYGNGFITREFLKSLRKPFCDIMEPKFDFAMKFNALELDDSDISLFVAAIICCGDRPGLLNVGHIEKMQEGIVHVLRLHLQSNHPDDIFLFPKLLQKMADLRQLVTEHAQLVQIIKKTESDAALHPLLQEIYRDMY
In short: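 GAL4-PPARα-LBD chimera transiently expressed in HepG2 cells; 10⁵ cells/well seeded in triplicate, calcium-phosphate transfection after 24 h with GAL4-PPARα-LBD plasmid (30 ng), pGAL5TKpGL3 reporter (100 ng) and pCMVβgal (250 ng). Efficacy expressed as percentage of maximum fold induction obtained with reference agonist Wy-14,643. Transfections repeated at least twice.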

[2] = biological target: T2, Peroxisome proliferator-activated receptor alpha (Homo sapiens, UniProt Q07869); experiment: Agonist activity at GAL4-DNA binding domain fused human PPARalpha ligand binding domain expressed in human HepG2 cells assessed as receptor transactivation incubated for 20 hrs by luciferase reporter gene assay; conditions: for pEC50: read-out: EC50; for EC50: hepg2
T2 sequence (Q07869 whole entry): T1 sequence (whole entry)
In short: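 GAL4-PPARα-LBD chimera transiently expressed in HepG2 cells; 10⁵ cells/well seeded in triplicate, calcium-phosphate transfection after 24 h with GAL4-PPARα-LBD plasmid (30 ng), pGAL5TKpGL3 reporter (100 ng) and pCMVβgal (250 ng). Transfections repeated at least twice.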

[3] = biological target: T3, Peroxisome proliferator-activated receptor gamma (Homo sapiens, UniProt P37231); experiment: Agonist activity at GAL4-DNA binding domain fused human PPARgamma ligand binding domain expressed in human HepG2 cells assessed as receptor transactivation incubated for 20 hrs by luciferase reporter gene assay; conditions: for pEC50: read-out: EC50
T3 sequence (P37231 whole entry): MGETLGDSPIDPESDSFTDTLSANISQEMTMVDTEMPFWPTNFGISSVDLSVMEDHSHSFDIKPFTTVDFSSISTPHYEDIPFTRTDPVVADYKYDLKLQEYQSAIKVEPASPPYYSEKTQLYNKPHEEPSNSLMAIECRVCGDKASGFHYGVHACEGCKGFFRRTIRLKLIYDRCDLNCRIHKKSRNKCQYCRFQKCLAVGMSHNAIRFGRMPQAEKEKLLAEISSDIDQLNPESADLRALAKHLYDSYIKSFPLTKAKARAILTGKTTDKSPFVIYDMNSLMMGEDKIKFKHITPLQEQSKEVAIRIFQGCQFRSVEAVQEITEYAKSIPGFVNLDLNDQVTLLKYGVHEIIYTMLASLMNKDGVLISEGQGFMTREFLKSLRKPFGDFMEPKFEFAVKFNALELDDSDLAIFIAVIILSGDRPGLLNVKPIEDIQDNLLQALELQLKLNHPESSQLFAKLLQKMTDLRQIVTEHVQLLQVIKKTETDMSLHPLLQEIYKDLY

[4] = biological target: T4, PPAR alpha/gamma (Homo sapiens) (UniProt P37231+Q07869); experiment: Agonist activity at PPARalpha/PPARgamma in human […] cells assessed as increase in FABP1 gene expression at 25 uM incubated for 1 day by quantitative PCR method relative to untreated control
In short: (§1)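 HepaRG cells grown two weeks in William's E medium with 10% FCS, insulin, glutamine and hydrocortisone, then two weeks more with 2% DMSO. Hepatocyte-like cells detached by mild trypsinization and seeded at 2.6 × 10⁴ cells/cm². After 24 h they were starved 16 h without DMSO/FCS, then exposed 24 h to ligand. Total RNA assayed by real-time qPCR; vehicle-treated control set to 1; duplicate samples; two-way ANOVA with Bonferroni.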

[5] = biological target: T4, PPAR alpha/gamma (Homo sapiens); experiment: Agonist activity at PPARalpha/PPARgamma in human […] cells assessed as increase in HMGCS2 gene expression at 25 uM incubated for 1 day by quantitative PCR method relative to untreated control; in short: as §1
[6] = biological target: T4, PPAR alpha/gamma (Homo sapiens); experiment: Agonist activity at PPARalpha/PPARgamma in human […] cells assessed as increase in ANGPTL4 gene expression at 25 uM incubated for 1 day by quantitative PCR method relative to untreated control; in short: as §1
[7] = biological target: T4, PPAR alpha/gamma (Homo sapiens); experiment: Agonist activity at PPARalpha/PPARgamma in human […] cells assessed as increase in CPT1A gene expression at 25 uM incubated for 1 day by quantitative PCR method relative to untreated control; in short: as §1
[8] = biological target: T4, PPAR alpha/gamma (Homo sapiens); experiment: Agonist activity at PPARalpha/PPARgamma in human […] cells assessed as increase in FABP4 gene expression at 25 uM incubated for 1 day by quantitative PCR method relative to untreated control; in short: as §1
[9] = biological target: T4, PPAR alpha/gamma (Homo sapiens); experiment: Agonist activity at PPARalpha/PPARgamma in human […] cells assessed as increase in CD36 gene expression at 25 uM incubated for 1 day by quantitative PCR method relative to untreated control; in short: as §1

| Emax [1] | pEC50 [2] | pEC50 [3] | SMILES | further results |
| --- | --- | --- | --- | --- |
| 58% | 5.17 | 5.68 | O=C(O)C(Cc1ccccc1)Oc1ccc(/C=N/OCc2ccccc2)cc1 (racemic) | – |
| 59% | 6.66 | 6.17 | CCCO/N=C(/c1ccccc1)c1ccc(OC(Cc2ccccc2)C(=O)O)cc1 (racemic) | – |
| 24% | 5.68 | 6.00 | CCCO/N=C(\c1ccccc1)c1ccc(OC(Cc2ccccc2)C(=O)O)cc1 (racemic) | – |
| 68% | 5.41 | 5.44 | CCCCO/N=C/c1ccc(OC(Cc2ccccc2)C(=O)O)cc1 (racemic) | – |
| 91% | 5.11 | 4.37 | O=C(O)C(Cc1ccccc1)Oc1ccc(/C=N/O)cc1 (racemic) | – |
| 52% | 5.42 | 5.35 | CC(C)CO/N=C/c1ccc(OC(Cc2ccccc2)C(=O)O)cc1 (racemic) | – |
| 96% | 5.14 | 5.10 | CCCO/N=C/c1ccc(OC(Cc2ccccc2)C(=O)O)cc1 (racemic) | – |
| 63% | 5.38 | 5.25 | CC(C)O/N=C/c1ccc(OC(Cc2ccccc2)C(=O)O)cc1 (racemic) | – |
| 98% | 5.26 | 4.55 | O=C(O)[C@H](Cc1ccccc1)Oc1ccc(/C=N/O)cc1 | – |
| 68% | 5.28 | 5.03 | C/C(=N\O)c1ccc(OC(Cc2ccccc2)C(=O)O)cc1 (racemic) | – |
| – | – | – | Cc1cccc(Nc2cc(Cl)nc(SCC(=O)O)n2)c1C [PIRINIXIC ACID] | EC50 ([3]; hepg2): Not Active |
| 78% | 5.92 | 4.91 | O=C(O)C(Cc1ccccc1)Oc1ccc(/C(=N/O)c2ccccc2)cc1 (racemic) | – |
| – | – | – | CCCCCCCO/N=C/c1ccc(OC(Cc2ccccc2)C(=O)O)cc1 (racemic) | EC50 [2]: Not Active |
| 91% | 5.42 | 5.42 | CCCO/N=C/c1ccc(O[C@@H](Cc2ccccc2)C(=O)O)cc1 | Activity [4]: Active; Activity [5]: Active; Activity [6]: Active; fold change (FC) [7]: 2; fold change (FC) [8]: 50; Activity [9]: Active |
| 101% | 5.11 | 4.89 | CO/N=C/c1ccc(OC(Cc2ccccc2)C(=O)O)cc1 (racemic) | – |
| 100% | – | – | O=C(O)[C@H](Cc1ccccc1)Oc1ccc(-c2ccccc2)cc1 | – |
| 48% | 5.66 | 5.74 | O=C(O)C(Cc1ccccc1)Oc1ccc(/C=N/OCCc2ccccc2)cc1 (racemic) | – |
| 24% | 5.85 | 5.90 | O=C(O)C(Cc1ccccc1)Oc1ccc(/C=N/OCCCc2ccccc2)cc1 (racemic) | – |

| SMILES | Emax [1] | pEC50 [2] | pEC50 [3] | further results |
| --- | --- | --- | --- | --- |
| CN(CCOc1ccc(CC2SC(=O)NC2=O)cc1)c1ccccn1 (stereo unspecified) [ROSIGLITAZONE] | inactive | – | – | EC50 [2]: Not Active |
